# From PubChem BioAssay
# Apaf-1 act = activates human Apaf-1 apoptosome | O14727 | Apaf-1 apoptosome caspase-3 activation, DEVD-Rh110 fluorescence; active compounds read low | activity change, negative = activation, % at 20 µM | actives 0.31% (n = 330,000) | AID 489031;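 active means activity change at or below -40% at 20 µM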
# Target sequence (O14727 whole entry, looked up): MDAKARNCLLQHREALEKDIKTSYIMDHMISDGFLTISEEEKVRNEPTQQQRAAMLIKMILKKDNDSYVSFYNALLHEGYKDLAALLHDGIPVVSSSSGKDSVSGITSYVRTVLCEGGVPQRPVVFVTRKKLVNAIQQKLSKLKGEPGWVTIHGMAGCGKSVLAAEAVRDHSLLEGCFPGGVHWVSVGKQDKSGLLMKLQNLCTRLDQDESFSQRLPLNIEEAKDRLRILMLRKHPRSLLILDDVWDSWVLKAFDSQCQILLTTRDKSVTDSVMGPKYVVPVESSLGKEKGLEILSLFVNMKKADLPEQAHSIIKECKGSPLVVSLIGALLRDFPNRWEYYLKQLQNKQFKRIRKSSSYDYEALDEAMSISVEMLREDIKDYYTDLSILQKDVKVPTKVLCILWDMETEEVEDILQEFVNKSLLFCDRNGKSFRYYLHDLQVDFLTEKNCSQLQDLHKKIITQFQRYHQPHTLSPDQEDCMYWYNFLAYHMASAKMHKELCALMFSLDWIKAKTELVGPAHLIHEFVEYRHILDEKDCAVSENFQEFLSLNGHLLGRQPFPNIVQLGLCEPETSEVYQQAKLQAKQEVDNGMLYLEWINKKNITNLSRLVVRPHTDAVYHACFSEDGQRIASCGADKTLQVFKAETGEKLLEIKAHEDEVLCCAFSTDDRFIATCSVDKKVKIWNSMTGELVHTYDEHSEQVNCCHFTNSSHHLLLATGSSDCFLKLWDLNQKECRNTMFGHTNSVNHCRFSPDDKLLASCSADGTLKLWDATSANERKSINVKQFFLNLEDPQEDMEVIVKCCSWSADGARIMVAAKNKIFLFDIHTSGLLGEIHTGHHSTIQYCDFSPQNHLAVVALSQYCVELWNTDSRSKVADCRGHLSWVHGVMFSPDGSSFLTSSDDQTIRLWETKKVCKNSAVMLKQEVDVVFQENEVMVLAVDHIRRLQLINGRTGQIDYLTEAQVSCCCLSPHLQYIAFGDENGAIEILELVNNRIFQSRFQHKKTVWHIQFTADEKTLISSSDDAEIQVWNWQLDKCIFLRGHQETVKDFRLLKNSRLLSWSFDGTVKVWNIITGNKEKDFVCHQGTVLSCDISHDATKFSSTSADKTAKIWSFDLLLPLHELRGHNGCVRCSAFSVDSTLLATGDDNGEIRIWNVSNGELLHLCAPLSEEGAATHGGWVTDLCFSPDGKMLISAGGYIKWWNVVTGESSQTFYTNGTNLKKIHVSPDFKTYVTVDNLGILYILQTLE
#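 Material: biochemical Apaf-1 apoptosome reconstitution; Medium: 20 mM HEPES buffer, pH 7.5, containing CHAPS and BSA; Reagent: dATP, cytochrome c, and (Z-DEVD)2-Rh110 caspase-3 substrate; Times: 30 min preincubation, 50 min reaction, room temperature; Signal: Rh110 fluorescence, excitation 480 nm, emission 540 nm; Measure: Caspase-3 activity via Apaf-1.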
# Rh110 act interf = interferes with Rh110 fluorescence, flagging false Apaf-1 activators; AID 504616; fluorescence interference (activity change), % at 20 µM, hits read low; 980 tested, under 10 active; shares compounds with Apaf-1 act; Rh110 fluorescence interference, quenched caspase reaction, Ex480/Em540;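 active means mean activity change at or below -40% when tested at 20 µM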
# Apaf-1 act conf2 = Apaf-1 (human) activation, single-dose confirmed | actives 5% (n = 980) | activity change, negative = activation, % at 20 µM | shares compounds with Apaf-1 act | AID 504617 | reconstituted apoptosome caspase-3 activity, DEVD-Rh110 fluorescence; active compounds read low;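 active means mean activity change at or below -40%, meaning activation of 40% or more, at 20 µM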
# Fluor interf act = counter-screen for Apaf-1 activators: fluorescence interference, dose response; shares compounds with Apaf-1 act; fluorescence interference counterscreen, Apaf-1 activator assay; EC50, µM; 55 tested, under 10 active; call rule not given here
# A number is an active result; . = inactive; / = no result given. The list is a sample of the results.
SMILES,Apaf-1 act,Rh110 act interf,Apaf-1 act conf2,others
COc1ccccc1-c1nnc(C2CCN(S(=O)(=O)c3cccc([N+](=O)[O-])c3)CC2)o1,-53.3,.,.,
C#CCOCCOCCOCCNc1nc(N2CCN(C(=O)[C@H]([C@@H](C)CC)n3cc(CCCCN)nn3)CC2)nc(N2CCN(C(=O)[C@H]([C@@H](C)CC)n3cc(CCCN=C(N)N)nn3)CC2)n1,.,/,/,
O=C(NC1CCCCC1)C(c1ccncc1)N(C(=O)c1csnn1)c1ccccc1F (stereo not drawn),-127.8,.,.,
CCC(C(=O)NCc1ccco1)n1nc(C)c2c(C)n(-c3ccccc3)nc2c1=O (stereo not drawn),-85.9,.,.,
C=C(C)Cc1c(C)c(C#N)c2[nH]c3ccccc3n2c1=O,.,/,/,
Oc1ccc2ccccc2c1CN1CCN(c2ccccc2F)CC1,-319,.,.,
CN(Cc1ccccc1)S(=O)(=O)c1cn(C)cn1,-113.1,.,.,
COc1ccccc1-c1sc2cc3c(cc2c1-c1ccc(OCCN2CCCCC2)cc1)OCO3,.,/,/,
CCOc1cc2c(C#N)c(N3CCCCC3)nc(N)c2c(N)n1,.,/,/,
COCCn1c(N)c(C(=O)NCc2cccs2)c2nc3ccccc3nc21,.,/,/,
CCOC(=O)c1nn(-c2ccccc2)c(=O)cc1OCC(=O)Nc1cc(C)ccc1OC,-57.0,.,.,
Cc1onc(-c2ccccc2Cl)c1C(=O)N[C@@H]1C(=O)N2[C@@H]1SC(C)(C)[C@@H]2C(=O)O,.,/,/,
C#CCOCCOCCOCCNc1nc(N2CCN(C(=O)[C@H](Cc3cc4ccccc4[nH]3)n3cc([C@@H](N)C(C)CC)nn3)CC2)nc(N2CCN(C(=O)[C@H](CCCCN)n3cc([C@@H](N)CC(C)C)nn3)CC2)n1 (stereo partly drawn),.,/,/,
Cn1c(CN2CCCC2)nc2cc(NC(=O)COc3ccccc3)ccc21,.,/,/,
O=C(NNC(=S)Nc1ccc(Cl)cc1)c1ccccc1,-66,.,.,
N#Cc1c(/N=C/c2ccco2)sc2c1CCCCC2,-169.2,.,.,
CC1(C)OC(C)(C)/C(=C/Nc2ccc(O)cc2)C1=O,.,/,/,
CCOC(=O)Cc1csc(N/C(=N/S(=O)(=O)c2ccc(Cl)cc2)c2ccccc2)n1,.,/,/,
COc1ccccc1NC(=S)Nc1cccc2cnccc12,.,/,/,
COC(=O)C1=C(C)N(Cc2ccccc2)C(=NCCc2cccnc2)N[C@H]1c1ccc(Br)cc1,.,/,/,
CC(C)(C)OC(=O)NCCCCCNC(=O)c1nc[nH]c1C(=O)NCCCCCNC(=O)OC(C)(C)C,-50.0,.,.,
CCCCCc1cc(=O)oc2c(C(CCN3CCCC(C)C3)c3ccc(N(C)C)cc3)c(OC)cc(OC)c12 (stereo not drawn),.,/,/,
CCN1CCN(c2ccc(S(=O)(=O)N3CCCCC3)cc2NC(=O)/C=C/c2ccc(OC(F)F)cc2)CC1,.,/,/,
NC1=NC[C@H](c2ccccc2)N1CCc1cc(C(F)(F)F)cc(C(F)(F)F)c1,.,/,/,
O=C(COC(=O)c1ccc([N+](=O)[O-])s1)NNC(=O)c1ccccc1,.,/,/,
SMILES,Apaf-1 act,Rh110 act interf,Apaf-1 act conf2,others
CCOc1cccc(-c2cc(=O)[nH][nH]2)c1,.,/,/,
Cc1ccc(C(=O)N/C(=C\c2ccc(-c3ccccc3[N+](=O)[O-])o2)C(=O)NCCCN2CCOCC2)cc1,.,/,/,
CCCCCCCCCCCCCCCC[N+](C)(C)CC,.,/,/,
Cc1cccc(C)c1NC(=O)CSCC(=O)c1ccc(O)c(O)c1,-160.9,.,.,
COc1cc(/C=C2\SC(=O)N(c3cccc(Cl)c3)C2=O)cc([N+](=O)[O-])c1O,-142,.,-132,Fluor interf act=.
COc1ccc(C(=O)Nc2ccc3c(c2)C(=O)c2ccccc2C3=O)cc1OC,-507,.,.,Fluor interf act=.
O=C(O)CCCN1C(=O)/C(=C\c2ccc(-c3nc4ccccc4s3)o2)SC1=S,-80.6,.,-119.8,Fluor interf act=.
Cc1[nH]c2ccc(C(=O)NCC(C)(C)N3CCOCC3)cc2c1C,-519.3,.,.,
CCCC(C)NC(=O)c1cc(C(=O)OC)cc([N+](=O)[O-])c1 (stereo not drawn),-108,.,.,
O=C(N/N=C/c1ccc(-c2ccccc2[N+](=O)[O-])o1)[C@H]1C[C@@H]1c1ccccc1,.,/,/,
O=C(CSc1nncc2ccccc12)N1CCOCC1,-543.2,.,.,
CN1C(=O)c2cccc3c(S(=O)(=O)NCc4ccco4)ccc1c23,.,/,/,
Cc1ccc(-c2nnc(CSc3nnc(COc4cccc5ccccc45)n3-c3ccccc3)o2)cc1,.,/,/,
COc1ccc(-n2c(C)cc(/C=N/Nc3nnc(C)n3N)c2C)cc1,.,/,/,
NC(N)=N/N=C/c1c(Cl)cccc1Cl,.,/,/,
C=CCNC(=O)C1(S(=O)(=O)c2ccccc2)CC=CC1,-384,.,.,
CCN(CC)S(=O)(=O)c1ccc(Cl)c(NC(=O)c2ccc(C#N)cc2)c1,-270,.,.,
c1ccc(-c2cn3nc4c(nc3n2)CCCC4)cc1,.,/,/,
O=C(NCCOc1nc(N2CCCCC2)nc(N2CCCCC2)n1)Nc1ccccc1,.,/,/,
CSc1nncc(/C(C)=N\Nc2ccccc2)n1,.,/,/,
CCn1c(=O)c([N+](=O)[O-])c(NC2CCS(=O)(=O)C2)c2ccccc21 (stereo not drawn),-162,.,.,
CC(C)(CS(=O)(=O)[O-])NC(=O)CC[N+](C)(C)CCO,-597.6,.,-128.0,Fluor interf act=.
COc1ccc(OCCNc2c([N+](=O)[O-])c(=O)oc3ccccc23)cc1,.,/,/,
Cc1nn(-c2ccccc2)c2c1C(c1ccccc1)C(C#N)=C(N)O2 (stereo not drawn),.,/,/,
Cc1cccc2sc(N(CCCN(C)C)C(=O)c3ccc(S(=O)(=O)N4CCc5ccccc5C4)cc3)nc12,.,/,/,
SMILES,Apaf-1 act,Rh110 act interf,Apaf-1 act conf2,others
CC(C)OP(=O)(OC(C)C)C(Nc1ccccn1)c1ccc(F)cc1 (stereo not drawn),.,/,/,
O=C(c1ccc(F)cc1)[C@@H]1[C@@H](C(=O)c2ccccc2)[C@@]2(C(=O)Nc3ccccc32)[C@H]2c3ccccc3C=CN12,.,/,/,
O=C1C=C(c2ccc(OC(F)(F)F)cc2)C[C@@H](c2ccc(F)cc2)C1,.,/,/,
CCC1C(=O)N=C(SCC(=O)Nc2nc3ccccc3s2)NC1=O (stereo not drawn),.,/,/,
Nc1cc2nc3ccccc3oc-2cc1=O,.,/,/,
CCN(CC)CCOC(=O)c1ccc(N/C=C(/C#N)c2nc(-c3cc4ccccc4oc3=O)cs2)cc1,.,/,/,
C#CCOCCOCCOCCNc1nc(N2CCN(C(=O)[C@H]([C@@H](C)CC)n3cc([C@@H](N)Cc4ccc(O)cc4)nn3)CC2)nc(N2CCN(C(=O)[C@H](CCCCN)n3cc([C@@H](N)CO)nn3)CC2)n1,.,/,/,
CC(=O)c1c(C)[nH]c(C(=O)CSc2ccc(F)cc2)c1C,-212.7,.,.,
CCN(CC)C(=O)C(=O)c1c(-c2ccccc2)[nH]c2ccccc12,-509.5,.,.,
O=C(NCCCn1ccnc1)C1c2ccccc2Oc2ccccc21,-417,.,.,
CN(C)CCCN(C(=O)CCc1ccccc1)c1nc2ccc(Cl)cc2s1,.,/,/,
CC(C)(C(=O)O)c1ccc([C@H](O)CCCN2CCC(C(O)(c3ccccc3)c3ccccc3)CC2)cc1,-114.4,.,.,
COc1cccc2cc(C(=O)NCc3ccc(Cl)cc3)c(=N)oc12,.,/,/,
